MrgX1 PAM: allosterically activates human MrgX1 receptor signaling; Q96LB2; MrgX1-HEK293, Fluo-4 calcium flux, FDSS; hits give high values; B-score at 10 µM; 310,000 compounds, 0.63% hits;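 active means plate-corrected calcium response at least 3 library SD above typical, normal starting fluorescence, not activating the receptor alone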;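 further: compound read alongside a low EC10 to EC30 dose of BAM8-22 agonist; peak minus trough fluorescence over baseline measured at the second addition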
Target sequence (Q96LB2 whole entry, looked up): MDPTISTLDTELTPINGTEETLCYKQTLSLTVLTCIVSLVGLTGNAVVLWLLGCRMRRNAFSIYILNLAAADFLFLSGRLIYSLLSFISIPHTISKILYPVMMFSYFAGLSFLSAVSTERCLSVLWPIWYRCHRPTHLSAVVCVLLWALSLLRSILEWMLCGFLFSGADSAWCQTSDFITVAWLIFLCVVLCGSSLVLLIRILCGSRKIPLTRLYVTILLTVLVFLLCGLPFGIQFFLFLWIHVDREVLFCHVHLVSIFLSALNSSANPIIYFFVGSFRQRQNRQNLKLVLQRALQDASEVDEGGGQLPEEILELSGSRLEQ
Lipid droplet: hepatic lipid droplet formation modulation; inhibition, % at 6.5 µM; AML12 mouse hepatocytes, oleate lipid droplets, BODIPY imaging; AID 1656; 240,000 compounds, 0.4% hits;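 active means lipid droplet intensity inhibited by at least 50%, with more than 500 cells counted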
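Technique: fluorescence imaging, 20x objective, two fields per well / Assay system: AML12 hepatocytes (mouse) / Measure: % inhibition of lipid droplet signal / Doses: 6.5 µM single-point dosing / Incubation: overnight exposure / Reagent: 100 µM oleic acid challenge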
MrgX1 agonist: activates human MrgX1 receptor signaling; Q96LB2; MrgX1-HEK293 cells, Fluo-4 calcium fluorescence, agonist mode; hits give high values; B-score at 10 µM; 310,000 compounds, 0.44% hits; AID 588627;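 active means calcium response B-score plate-corrected fluorescence ratio at least 3 library SD, with starting fluorescence B-score inside 5 SD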
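times = overnight plating, then 30 min 37 °C plus 30 min room-temperature dye loading | assay system = stable human MrgX1 HEK293 cell line | input = fifteen thousand cells per well | signal = kinetic calcium dye fluorescence, Fluo-4 NW | dosing = compound delivered in addition one of three | read-out = B-scored fluorescence response ratio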
MrgX1 antagonist: human MrgX1 receptor antagonism, primary screen; Q96LB2; MRGX1-HEK293 calcium flux, Fluo-4, BAM8-22 antagonism; hits give low values; 310,000 compounds, 1.3% hits; B-score at 10 µM;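 active means calcium-response B-score plate-corrected more than 3 library SD below zero, starting fluorescence within 5 deviations, no agonist response on first addition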;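 further: peak minus trough fluorescence over baseline after final BAM8-22 challenge near maximal dose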
RGS4 inh: human RGS4 inhibition | HEK293 M3R/RGS4 inducible, Fluo-4 calcium flux; hits give high values; triggered by carbachol at its EC20 | B-score at 10 µM | 310,000 compounds, 0.45% hits | AID 463165;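 active means B-score, a plate-corrected calcium signal, over three deviations above library mean, with baseline fluorescence within five deviations of library mean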;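 further: RGS4 expression induced by doxycycline in cells with stable M3 receptor; B-score is computed from the integrated fluorescence ratio over baseline after carbachol; higher B-score means a larger calcium signal and so more RGS4 inhibition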
RGS4 act: potentiators or activators of RGS4; B-score at 10 µM; HEK293 M3R/inducible RGS4, carbachol calcium flux Fluo4; hits give low values; AID 463111; 310,000 compounds, 0.92% hits;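 active means B-score of the integrated calcium signal more than 4 SD below the library mean, with starting fluorescence not abnormally high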;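 further: negative B-score means reduced calcium response which marks RGS4 activation or potentiation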
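test system = HEK293 cells with stable M3R and inducible RGS4 | schedule = recording 10 s baseline at 1 Hz, 100 s post-agonist | technique = Fluo4-AM (2 µM) calcium-flux fluorescence, kinetic read | measure = Agonist-evoked peak-minus-minimum fluorescence over baseline, integrated ratio, B score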
MrgX1 ant reconf: confirmation of human MrgX1 receptor antagonists; shares compounds with MrgX1 antagonist; MrgX1-HEK293, BAM8-22 calcium flux, Fluo-4; hits give low values; remaining BAM8-22 calcium response % of control (hits give low values), % at 10 µM; 2,300 compounds, 19% hits; AID 602420;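 active means remaining agonist calcium response no higher than 100% minus 3 SD of agonist-only control wells, with starting fluorescence near control levels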;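 further: agonist BAM8-22 given at a near maximal EC90 to ECmax level; peak minus minimum fluorescence divided by baseline after agonist addition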
HEK293 Ca flux: counter-screen for MrgX1 antagonists: effect in parental HEK293 cells; shares compounds with MrgX1 antagonist; Fluo-4 calcium fluorescence, FDSS; fluorescence ratio F(max-min)/F0 at 10 µM; 4,000 compounds, 2% hits; AID 624111;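 active means duplicate-averaged calcium fluorescence ratio at least three times the standard deviation of buffer wells, a nonspecific response in parental cells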
HEK293 Ca counter: counter-screen for MrgX1 allosteric activators: effect in parental HEK293 cells; parental HEK293 calcium flux, Fluo-4 fluorescence ratio; hits give high values; shares compounds with MrgX1 antagonist; 4,000 compounds, 0.4% hits; fluorescence ratio F(max-min)/F0 at 10 µM;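 active means calcium fluorescence ratio, averaged over duplicates, at least 3 SD of the buffer-well ratio, meaning a nonspecific response in receptor-free cells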;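 further: untransfected parental HEK293 lacking MrgX1 used as counterscreen for MrgX1 allosteric activators; fluorescence change taken during the second addition on a kinetic imager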
HEK293 Ca cntr2: counter-screen for MrgX1 activators: effect in parental HEK293 cells | shares compounds with MrgX1 antagonist | Fluo-4 calcium fluorescence (FDSS); hits give high values | fluorescence ratio F(max-min)/F0 at 10 µM | 4,000 compounds, 8.7% hits | AID 624115;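 active means calcium fluorescence ratio at least three times the spread of buffer wells, meaning a non-specific response in parental cells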
* hit, by the source's call; i = inactive; nt = not tested or not shown. Only some compounds are listed: those with a hit (about 3.8% of all), similar ones and a draw of the others.

SMILES	MrgX1 PAM	Lipid droplet	MrgX1 agonist	MrgX1 antagonist	RGS4 inh	RGS4 act	MrgX1 ant reconf	HEK293 Ca flux	HEK293 Ca counter	HEK293 Ca cntr2
COc1cc(CN2CCN(c3ccc(C)cc3)CC2)cc([N+](=O)[O-])c1O	i	nt	i	i	i	i	nt	nt	nt	nt
c1ccc(-c2ccccc2-c2nc(-c3ccncc3)no2)cc1	i	-2	i	-4.7*	i	i	i	i	i	i
O=C(c1ccc(Cl)cc1)N1N=CCC1(O)c1ccc(Cl)cc1 (stereo not drawn)	i	14	i	i	i	i	nt	nt	nt	nt
c1ccc(-c2nc3ccccc3[nH]2)nc1	i	11	i	i	i	i	nt	nt	nt	nt
CC(C)(Oc1ccc(Cl)cc1)C(=O)NCC(c1ccco1)N1CCCCC1 (stereo not drawn)	i	nt	i	-4.8*	i	i	i	i	i	i
CC(/C=C1\SC(=S)N(NS(=O)(=O)c2ccc(C)cc2)C1=O)=C\c1ccccc1	i	0	i	-14*	i	-7.3*	i	i	i	47*
CN(CC(=O)Nc1ccc(F)c(F)c1)S(=O)(=O)c1cccc2nsnc12	i	nt	i	-10*	i	i	i	i	i	i
O=C(O)Cn1cc(C(=O)c2ccco2)c2ccccc21	i	16	i	-7.9*	i	i	i	i	i	i
CCNC(=O)CC1C(=O)N(CC)C(=S)N1NC(=O)c1ccccc1 (stereo not drawn)	i	1	i	i	i	i	nt	nt	nt	nt
CCC(C(=O)NCCc1ccc(C)cc1)n1nc(C)c2c(C)n(-c3ccccc3)nc2c1=O (stereo not drawn)	i	28	i	i	i	i	nt	nt	nt	nt
O=C(Cc1c(O)c2ccccc2[nH]c1=O)NC1CCCCCCC1	i	nt	i	-8.4*	i	i	i	i	i	i
O=C(Nc1ccc(N2CCN(Cc3ccccc3)CC2)cc1)c1ccco1	i	5	i	i	i	i	nt	nt	nt	nt
COc1ccc(-n2c(SCC(N)=O)nnc2-c2ccc(NS(=O)(=O)c3ccc(C)cc3)cc2)cc1	i	18	i	i	i	i	nt	nt	nt	nt
